Assays:
[1] = test system: blood stage; assay: Blood stage assays; assay type: cell-based; conditions: Plasmodium berghei, read-out: IC50 in blood stage assays
[2] = test system: liver-stage Plasmodium berghei; assay: Liver-stage P. berghei assay; assay type: cell-based, Plasmodium berghei ANKA
Outline: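 Luciferase-expressing P. berghei ANKA sporozoites came from dissected infected Anopheles stephensi mosquitoes. 4000 sporozoites infected 15 000 HepG2 cells per well with test compound in triplicate, 0 to 50 μg/mL, final DMSO 1%. After 2 days at 37 °C, relative parasite load was read by Bright-Glo luminescence. Standard inhibition dose–response fit gave IC50, mean of two independent experiments.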

[3] = test system: Bacillus subtilis 3610; assay: Antibiotic assay; assay type: cell-based; conditions: concentrations as high as 50 μg/mL
[4] = test system: HepG2 human hepatoma cells; assay: Cytotoxic assay, HepG2 cell viability; assay type: cell-based; conditions: concentrations as high as 50 μg/mL
Outline: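 HepG2 cells kept in DMEM with 10% FBS and 1% antibiotic–antimycotic at 37 °C, 5% CO2. Test compound in DMSO added in triplicate to 15 000 cells per well, 0 to 50 μg/mL, final DMSO 1%. Incubated 2 days at 37 °C, then viability read by CellTiter-Glo luminescence. Standard inhibition dose–response fit gave IC50, averaged from two independent experiments.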

IC50 [1] [nM]	SMILES	activity against liver-stage Plasmodium berghei (in words) [2]	activity against B. subtilis (in words) [3]	cytotoxicity against HepG2 cells (in words) [4]
0.3	O=C1C(O)=C([C@H]2CC[C@H](c3ccc(Cl)cc3)CC2)C(=O)c2ccccc21 [Atovaquone]	–	–	–
–	COc1cccc2c1C(=O)c1ccc3c(c1C2=O)C(=O)C[C@](C)(O)C3 [Compound 4, 6-deoxy-8-O-methylrabelomycin]	showed antibiotic activity	showed antibiotic activity	–
–	COc1cccc2c1C(=O)c1ccc3cc(C)cc(O)c3c1C2=O [Compound 5, X-14881 E]	showed antibiotic activity	showed antibiotic activity	moderate cytotoxicity

From article PMC3481556 (Journal of Natural Products, 2012)
